Source: article PMC3910017 (CPT: Pharmacometrics & Systems Pharmacology, 2014)
“And” between values parts separate entries of the source, which are not always exact repeats. Identical values can stand only once. Like-named read-outs stand apart in the source and are kept apart here.

Experiments:
[1] = cited from earlier work
HDL-C [2] = conditions: similar exposure-response analysis; cited from earlier work
LDL-C [3] = conditions: cited from earlier work
[4] = format: in vivo, human
HDL-C [5] = test: HDL-C percent change from baseline, exposure-response; format: in vivo, human; conditions: for HDL-C increase as percent of the maximal effect: from EAUC50 and estimated AUC
In short: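 Dyslipidemic patients took placebo or 30, 100 or 500 mg daily for 12 weeks, or 100 mg plus simvastatin 40 mg, atorvastatin 20 mg or rosuvastatin 10 mg. HDL-C was measured by enzymatic assay at weeks 2, 4, 8 and 12. Percent change from baseline was fitted with placebo and statin terms plus a sigmoid Emax on each patient's post hoc steady-state AUC (EAUC50, Hill coefficient), with rate constant K.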

LDL-C [6] = test: LDL-C percent change from baseline, exposure-response; format: in vivo, human
In short: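 Arms were placebo or 30, 100 or 500 mg daily monotherapy, or 100 mg with simvastatin 40 mg, atorvastatin 20 mg or rosuvastatin 10 mg, for 12 weeks. LDL-C was measured by standard enzymatic assay at weeks 2, 4, 8 and 12. Percent change from baseline was modelled with placebo, statin and test-compound Emax terms on post hoc AUC, an interaction term, and time constant K. Covariates included baseline ApoA1.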

[7] = Healthy subject studies of evacetrapib; format: in vivo, human; conditions: 30-mg single dose, healthy subjects; data not shown
Protein binding = format: in vitro ADME; conditions: separate studies
Metabolism = conditions: separate studies
HDL-C [8] = conditions: dyslipidemic patients, alone or with statins; cited from earlier work
LDL-C [9] = conditions: dyslipidemic patients, alone or with statins; cited from earlier work
[10] = ref J.G. Suico et al., unpublished data, cited from earlier work
[11] = cited from earlier work; remark: listed apart in the source
[12] = patients in the ILLUMINATE study; cited from earlier work
[13] = phase III formulation of anacetrapib
[14] = week 16–18, 4–6 weeks after last dose, monotherapy groups

## COc1cc(F)c(C(C)C)cc1-c1ccc(C(F)(F)F)cc1CN1C(=O)O[C@H](c2cc(C(F)(F)F)cc(C(F)(F)F)c2)[C@@H]1C [anacetrapib]
[1]
  Increase of exposure with dose: Less than dose-proportional
[1]; [13]
  AUC with high-fat meal vs fasted state: 7.5 fold
  AUC with low-fat meal vs fasted state: 2.2 fold
HDL-C [2]
  Maximal effect on HDL-C: 176%
LDL-C [3]
  LDL-C reduction in combination with atorvastatin, kind of interaction: pharmacologically independent
LDL-C [3]; similar LDL-C model
  Theoretical maximal LDL-C reduction: 80%

## Cc1cc(C)c2c(c1)[C@@H](N(Cc1cc(C(F)(F)F)cc(C(F)(F)F)c1)c1nnn(C)n1)CCCN2C[C@H]1CC[C@H](C(=O)O)CC1 [evacetrapib]
[4]; 30–500 mg, dyslipidemic patients
  Increase of exposure with dose: less than dose-proportional
[4]; CGCL 50 vs 100 ml/minute
  Model-predicted population CL/F lower at CGCL 50 ml/minute than at 100 ml/minute: 10%
[4]; CL/F = 15.3 * (1+0.00105 * DOSE) * (1+0.00198 * (CGCL − 91.28)), DOSE in mg
  Effect of dose on CL/F (covariate coefficient): 0.00105 (21.6%, 0.000726–0.00144)
[4]; dose 30 mg
  CL/F, estimated population value: 13.1 L/h
[4]; dose 100 mg
  CL/F, estimated population value: 17.0 L/h
[4]; dose 500 mg
  CL/F, estimated population value: 25.4 L/h
[4]; final population PK model
  Oral clearance (CL/F), population estimate (%SEE, 95% CI): 15.3 (4.57%, 14.3–16.5) l/hour
  Peripheral volume of distribution (V3/F), population estimate (%SEE, 95% CI): 827 (18%, 600.7–1,071) l
[4]; final population PK model, value fixed, not estimated
  Rate of absorption (Ka): 0.3 hour^-1 and 0.3 (fixed) hour^-1
[4]; human, plasma, oral
  Vd/F: 228 L
HDL-C [5]; 30 mg dose
  HDL-C increase as percent of the maximal effect: ~ 30 % of the maximal effect
HDL-C [5]; 100 mg dose
  HDL-C increase as percent of the maximal effect: ~50 % of the maximal effect
HDL-C [5]; 500 mg dose
  HDL-C increase as percent of the maximal effect: ~80 % of the maximal effect
HDL-C [5]; final HDL-C model
  Time course constant (K) of HDL-C response, population estimate (%SEE, 95% CI): 0.00684 (7.43%, 0.00604–0.00791) hour^−1
HDL-C [5]; final HDL-C model, at median baseline HDL 52.2 mg/dl
  AUC that produced half of maximum effect (EAUC50), HDL-C, population estimate (%SEE, 95% CI): 5,380 (1.54%, 3,930–7,270) h·ng/ml
HDL-C [5]; theoretical maximum at steady state, final HDL-C model
  Maximum effect (Emax) on HDL-C, population estimate (%SEE, 95% CI): 177 (6.55%, 153–207) % change from baseline
HDL-C [5]; [14]
  HDL-C at follow-up visit after discontinuation: returned to levels similar to those of the placebo group
LDL-C [6]; coadministered with atorvastatin, simvastatin or rosuvastatin
  LDL-C response of evacetrapib and the statins, kind of interaction: pharmacologically independent
LDL-C [6]; final LDL-C model
  AUC that produced half of maximum effect (EAUC50), LDL-C, population estimate (%SEE, 95% CI): 4,230 (3.23%, 2,450 to 7,010) h·ng/ml
LDL-C [6]; final LDL-C model, printed as a reduction
  Theoretical maximal mean LDL-C decrease (reduction) relative to baseline: 44.1%
LDL-C [6]; [14]
  LDL-C at follow-up visit after discontinuation: returned to levels similar to those of the placebo group
[7]
  AUC0–∞ increased after a high-fat meal relative to low-fat meal: 41%
  AUC0–∞ reduced in the fasted state relative to low-fat meal: 38%
Protein binding
  Protein bound: > 99%
Metabolism
  Metabolism: metabolized primarily by oxidative pathways
HDL-C [8]
  Observed HDL-C increase: up to 129%
LDL-C [9]
  Observed LDL-C decrease: up to 36%
[10]; healthy subject studies
  Half-life: ~40 h
[10]; healthy subjects, 10–600 mg dose range
  Increase of exposure with dose: less than dose-proportional
[11]; administered alone or in combination with statins
  Safety and tolerability: safe and well tolerated
[11]; dyslipidemic patients
  Changes in mineralocorticoid levels or increases in systolic or diastolic blood pressure: did not cause any significant changes

## CCOC(=O)N1c2ccc(C(F)(F)F)cc2[C@@H](N(Cc2cc(C(F)(F)F)cc(C(F)(F)F)c2)C(=O)OC)C[C@H]1CC [torcetrapib]
[12]
  Adverse cardiovascular events: increased adverse cardiovascular events
